Article PMC3669693 (Journal of neuroimmune pharmacology : the official journal …, 2012)
Several values for one entry are separate records, joined by “and”; a condition that tells them apart may be missing. Equal values may be shown once. Read-outs that look alike come from different tables or passages of the source.

Assays:
[1] = biological target: T1, GPR55 (Homo sapiens, UniProt Q9Y2T6); settings: cited from earlier work
[2] = biological target: T1, GPR55; experiment: β-arrestin assessment of GPR55 activation; format: cell-based; settings: for maximal inhibition of LPI response / effect of low concentrations on LPI-mediated βarr2-GFP recruitment: agonist 3 μM LPI; for maximal inhibition of LPI response / maximal inhibition of SR141716A response: normalized to agonist response; for recruitment of βarr2-GFP by compound alone: no agonist, AEA 0.1–30 μM
Outline: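 U2OS cells stably co-expressing HA-GPR55E and βarr2-GFP were seeded on glass coverslips, kept overnight at 37°C/5% CO2 and assayed in HBSS. Test compound (0.01–30 μM) was pre-incubated 15 min, then co-incubated 40 min RT with 3 μM LPI or 30 μM SR141716A. Fixation: 4% paraformaldehyde, 25 min. Imaging: 488 nm, 40X oil. Fluorescent pit counts were normalized to agonist response (100%), with sigmoidal fits for IC50. Three experiments in duplicate.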

[3] = biological target: T1, GPR55; experiment: GPR55 internalization assay, immunocytochemistry; format: cell-based; settings: for effect on GPR55 internalization induced by ML184, ML185, ML186: 10 μM pre-incubation, agonist 5 μM of each ML compound; for effect on LPI-induced GPR55 internalization / effect on SR141716A-induced GPR55 internalization / GPR55 receptor localization, compound alone: 10 μM; for effect on LPI-induced GPR55 internalization / effect on SR141716A-induced GPR55 internalization: 15 min pre-incubation; for effect on LPI-induced GPR55 internalization: agonist 3 μM LPI; for effect on SR141716A-induced GPR55 internalization: agonist 30 μM SR141716A; for GPR55 receptor localization, compound alone: no agonist; for GPR55 receptor internalization, compound alone: 40 min, RT
[4] = system: HA-GPR55E/βarr2-GFP U2OS cells; experiment: LDH cytotoxicity assay; format: cell-based; settings: for toxicity to the cells (released LDH): at concentrations employed in this study (10 and 30 μM)
[5] = biological target: T1, GPR55; settings: read-out: EC50, agonist at GPR55 (βarr2-GFP distribution); previous study; ref Kapur et al. 2009; cited from earlier work
[6] = system: CB1; settings: read-out: agonist potency at CB1; ref Ryberg et al., 2007; cited from earlier work
[7] = system: CB1 receptor; settings: ref Porter et al., 2002; cited from earlier work
[8] = biological target: T1, GPR55; settings: read-out: agonist potency at GPR55; ref Ryberg et al., 2007; cited from earlier work
[9] = system: CB2; settings: read-out: agonist potency at CB2; ref Ryberg et al., 2007; cited from earlier work
[10] = system: CB2 receptor; settings: ref Porter et al., 2002; cited from earlier work
[11] = 10 μM + 3 μM LPI, % of total LDH activity
[12] = 10 μM + 30 μM SR141716A, % of total LDH activity
[13] = 10 μM alone, % of total LDH activity (1% Triton X-100)
[14] = 30 μM + 3 μM LPI, % of total LDH activity
[15] = 30 μM + 30 μM SR141716A, % of total LDH activity
[16] = 30 μM alone, % of total LDH activity (1% Triton X-100)

T1 sequence (Q9Y2T6 1-292 limits assumed): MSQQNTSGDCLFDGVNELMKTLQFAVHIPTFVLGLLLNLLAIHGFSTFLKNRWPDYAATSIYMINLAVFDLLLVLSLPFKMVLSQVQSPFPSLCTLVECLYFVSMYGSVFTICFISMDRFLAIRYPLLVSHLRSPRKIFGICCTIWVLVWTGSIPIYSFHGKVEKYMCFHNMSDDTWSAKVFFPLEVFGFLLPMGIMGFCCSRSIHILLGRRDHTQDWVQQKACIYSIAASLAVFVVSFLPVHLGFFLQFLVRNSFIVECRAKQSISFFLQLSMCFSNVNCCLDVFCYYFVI

Molecule: CCCCC/C=C\C/C=C\C/C=C\C/C=C\CCCC(=O)NCCO [AEA, N-arachidonyl ethanolamine]
- activation of GPR55 ([1]; previous findings of the laboratory, ref Kapur et al., 2009): did not activate GPR55
- IC50 [2]: 5910 nM and 12000 nM
- maximal inhibition of LPI response [2]: 20%
- maximal inhibition of SR141716A response ([2]; agonist 30 μM SR141716A): 65%
- recruitment of βarr2-GFP by compound alone [2]: did not result in recruitment of βarr2-GFP
- effect of low concentrations on LPI-mediated βarr2-GFP recruitment ([2]; low concentrations): enhanced the recruitment
- effect on GPR55 internalization induced by ML184, ML185, ML186 [3]: largely attenuated
- effect on LPI-induced GPR55 internalization [3]: markedly decreased receptor internalization
- effect on SR141716A-induced GPR55 internalization [3]: markedly decreased receptor internalization
- GPR55 receptor localization, compound alone [3]: membrane bound receptors
- Cell death, % [4, 11]: 6.12%
- Cell death, % [4, 12]: 6.79%
- Cell death, % [4, 13]: 5.90%
- Cell death, % [4, 14]: 5.86%
- Cell death, % [4, 15]: 8.02%
- Cell death, % [4, 16]: 5.93%
- toxicity to the cells (released LDH) [4]: neither AEA nor virodhamine are toxic

Molecule: CCCCCCC(C)(C)c1ccc([C@@H]2C[C@H](O)CC[C@H]2CCCO)c(O)c1 [CP55,940]
- type of activity at GPR55 ([1]; ref Henstridge et al. 2009, Kapur et al. 2009, Pineiro et al. 2011): antagonist/partial agonist

Molecule: Cc1cccc(N2CCN(C(=O)c3cc(S(=O)(=O)N(C)C)ccc3N3CCCC3)CC2)c1C [ML184, 3-[4-(2,3-dimethylphenyl)piperazine-1-carbonyl]-N,N-dimethyl-4-pyrrolidin-1-ylbenzenesulfonamide]
- GPR55 receptor internalization, compound alone ([3]; 5 μM): resulted in receptor internalization

Molecule: COc1ccc(-c2csc(NC(=O)CSc3nnc4c(C)cc5ccccc5n34)n2)cc1 [ML185, N-[4-(4-methoxyphenyl)-1,3-thiazol-2-yl]-2-[(4-methyl-[1,2,4]triazolo[4,3-a]quinolin-1-yl)sulfanyl]acetamide]
- GPR55 receptor internalization, compound alone ([3]; 5 μM): resulted in receptor internalization

Molecule: COc1ccc(S(=O)(=O)N2CCOCC2)cc1NC(=O)c1cc2c(s1)CCCC2 [ML186, N-(2-methoxy-5-morpholin-4-ylsulfonylphenyl)-4,5,6,7-tetrahydro-1-benzothiophene-2-carboxamide]
- GPR55 receptor internalization, compound alone ([3]; 5 μM): resulted in receptor internalization

Molecule: Cc1c(C(=O)NN2CCCCC2)nn(-c2ccc(Cl)cc2Cl)c1-c1ccc(Cl)cc1 [SR141716A, N-(piperidin-1-yl)-5-(4-chlorophenyl)-1-(2,4-dichlorophenyl)-4-methyl-1H-pyrazole-3-carboxamide]
- EC50 [5]: 3900 nM
- GPR55 receptor internalization, compound alone ([3]; 30 μM): loss of membrane staining and the appearance of cytosolic fluorescent aggregates corresponding to internalized receptors
- Cell death, % [4, 16]: 7.12%

Molecule: CCCCC/C=C\C/C=C\C/C=C\C/C=C\CCCC(=O)OCCN [virodhamine, O-arachidonoyl ethanolamine]
- EC50 [6]: 2900 nM
- type of activity at the CB1 receptor [7]: partial agonist/antagonist
- maximal inhibition of LPI response [2]: 46%
- maximal inhibition of SR141716A response ([2]; agonist 30 μM SR141716A): 68%
- recruitment of βarr2-GFP by compound alone [2]: weak recruitment of βarr2-GFP
- effect of low concentrations on LPI-mediated βarr2-GFP recruitment ([2]; low concentrations): enhanced the recruitment
- effect of low concentrations on SR141716A-mediated βarr2-GFP recruitment ([2]; low concentrations, agonist 30 μM SR141716A): enhanced the recruitment
- EC50 [8]: 12 nM
- effect on GPR55 internalization induced by ML184, ML185, ML186 [3]: largely attenuated
- effect on LPI-induced GPR55 internalization [3]: strikingly decreased receptor internalization
- effect on SR141716A-induced GPR55 internalization [3]: strikingly decreased receptor internalization
- GPR55 receptor localization, compound alone [3]: receptors were localized to the membrane
- EC50 [9]: 381 nM
- type of activity at the CB2 receptor [10]: full agonist
- Cell death, % [4, 11]: 6.94%
- Cell death, % [4, 12]: 6.44%
- Cell death, % [4, 13]: 7.27%
- Cell death, % [4, 14]: 8.73%
- Cell death, % [4, 15]: 6.93%
- Cell death, % [4, 16]: 8.08%
- toxicity to the cells (released LDH) [4]: neither AEA nor virodhamine are toxic

Molecule: lysophosphatidylinositol [LPI]
- EC50 [5]: 1200 nM
- GPR55 receptor internalization, compound alone ([3]; 3 μM): loss of membrane staining and the appearance of cytosolic fluorescent aggregates corresponding to internalized receptors
- Cell death, % ([4]; 3 μM alone, % of total LDH activity (1% Triton X-100)): 7.08%
